What is called inhibition is the change of the read-out against control, counted positive when it falls.

The test system of test [1] is Rattus norvegicus. The test can be described thus: The compound was tested for oral delivery of interferon-alpha in rats.(compound dose=800 mg/kg; inf-alpha dose= 1 mg/kg).
Test [2] concerns Rattus norvegicus. The test can be described thus: The compound was tested for oral delivery of calcitonin, activity is measured as reduction in serum calcium levels at 400 mg/kg and dose of calcitotin is 10 ug/kg. Format: functional. In short, it runs like this: (§1)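 Male Sprague-Dawley rats (125–150 g; groups of 6–7) were anesthetized with ketamine 44 mg/kg plus thiazine 0.5 mg/kg. They were given an aqueous pH 7.2 solution of compound with salmon calcitonin (400 mg/kg and 10 μg/kg) by oral gavage at 2 mL/kg. Control groups received calcitonin alone or compound alone. Tail-artery blood was sampled serially, and serum calcium was measured with a kit; results are % decrease, mean ± SE.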

For test [3], the species on record is Rattus norvegicus. Put plainly: The compound was tested for oral delivery of calcitonin, activity is measured as reduction in serum calcium levels. Format: functional. Further details: unit not given beside the values. In outline: as §1
Test [4] relates to Rattus norvegicus. Put plainly: The compound was tested for oral delivery of interferon-alpha in rats.(compound dose=400 mg/kg; inf-alpha dose= 250 ug/kg).
Test [5] relates to Rattus norvegicus. The test can be described thus: The compound was tested for oral delivery of interferon-alpha in rats.(compound dose=400 mg/kg; inf-alpha dose= 500 ug/kg).
Test [6] is filed under the species Rattus norvegicus. Put plainly: The compound was tested for oral delivery of interferon-alpha in rats.
Test [7] concerns the target Serine protease 1 (Homo sapiens) (UniProt P07477). The test can be described thus: The compound was tested for inhibitory activity against trypsin, activity is expressed as %inhibition. The settings on record: concentration not given here. In short, it runs like this: (§2)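 Trypsin activity was taken from USP pancreatin at 1 mg/mL final, in 50 mM potassium phosphate pH 7.6 at 37 °C. Test compound was preincubated with enzyme for 10 min. The reaction was started with N-benzoyl-L-arginine p-nitroanilide (300 μM final), and p-nitroaniline formation was followed at 400 nm over 12 min. Percent inhibition was calculated at 12 min from reaction rates versus compound-free controls.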

The target is the same in test [8]. Put plainly: The compound was tested for inhibitory activity against trypsin at 10 mg/mL. In outline: as §2

Molecules are shown by their SMILES.

Sequence of Serine protease 1 (Homo sapiens) (P07477 whole entry): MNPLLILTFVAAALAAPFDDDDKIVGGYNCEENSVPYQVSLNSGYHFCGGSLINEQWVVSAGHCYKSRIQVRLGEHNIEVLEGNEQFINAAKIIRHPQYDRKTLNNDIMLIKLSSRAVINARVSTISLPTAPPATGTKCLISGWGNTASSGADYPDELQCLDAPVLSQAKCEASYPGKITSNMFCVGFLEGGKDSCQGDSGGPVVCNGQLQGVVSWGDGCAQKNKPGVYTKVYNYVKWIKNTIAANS

In the test with Rattus norvegicus [1], `NC(=O)NCCC[C@H](NC(=O)C1CCCCC1)C(=O)O` displayed an Amount delivered of 1922 pg/mL.
The compound `NCCCC[C@H](NC(=O)C1CCCCC1)C(=O)O` yielded an Amount delivered in the test on Rattus norvegicus [1] of 3340 pg/mL.
Take `CC(C)C[C@H](NC(=O)c1cccc([N+](=O)[O-])c1)C(=O)O`: the “Ca2+ reduction” value in the test on Rattus norvegicus [2] is given as -14.5.
As to `O=C(N[C@H](C(=O)O)c1ccccc1)C1CCCC1`, the Amount delivered in the test with Rattus norvegicus [1] worked out at 4707 pg/mL.
Same read-out and setting: as for `O=C(N[C@H](C(=O)O)c1ccccc1)c1ccccc1O`, the figure is 757 pg/mL.
Take `CC(C)C[C@H](NC(=O)C1CCCCC1C)C(=O)O` (stereo partly drawn): the “Ca2+ reduction” value in the test with Rattus norvegicus [2] is listed as -18.27.
`CC(C)C[C@H](NC(=O)C1CCCC1)C(=O)O`: in the test listed under Rattus norvegicus [3], the “Ca2+ reduction” value is given as -6.28.
Consider `CC(C)C[C@H](NC(=O)C1CC1)C(=O)O`, for which the “Ca2+ reduction” value in the test listed under Rattus norvegicus [3] was -3.87.
Turning to `CC(C)C[C@H](NC(=O)C1CCCC(C)C1)C(=O)O` (stereo partly drawn), in the test on Rattus norvegicus [2], the “Ca2+ reduction” value is -13.69.
As to `O=C(N[C@H](C(=O)O)c1ccccc1)C1CCCCCC1`, in the test with Rattus norvegicus [1], the Amount delivered was 4066 pg/mL.
`O=C(CC1CCCCC1)N[C@H](C(=O)O)c1ccccc1`: in the test on Rattus norvegicus [1], the Amount delivered was determined as 6401 pg/mL.
In the case of `CC(C)C[C@H](NC(=O)C1CCC(C)CC1)C(=O)O` (stereo partly drawn), the “Ca2+ reduction” value with Rattus norvegicus [2] was -15.52.
As to `CC(C)C[C@H](NC(=O)c1ccccc1[N+](=O)[O-])C(=O)O`, the “Ca2+ reduction” value with Rattus norvegicus [2] is on record as -6.61.
The same measure, in the same setting: as for `CC(C)C[C@H](NC(=O)C1CCCCC1)C(=O)O.N=C(N)NCCC[C@H](NC(=O)C1CCCCC1)C(=O)O.O=C(N[C@@H](Cc1ccc(O)cc1)C(=O)O)C1CCCCC1`, the figure is -33.9.
As for `CC(C)C[C@H](NC(=O)C1CCCCC1C(=O)O)C(=O)O` (stereo partly drawn), the “Ca2+ reduction” value in the test listed under Rattus norvegicus [3] is reported as -10.47.
For `N=C(N)NCCC[C@H](NC(=O)C1CCCCC1)C(=O)O`, the Amount delivered in the test on Rattus norvegicus [1] came out at 2107 pg/mL.
For `CC(C)C[C@H](NC(=O)C1CCCCCC1)C(=O)O`, the “Ca2+ reduction” value with Rattus norvegicus [2] is on record as -19.76.
In the case of `COc1cccc(C(=O)N[C@@H](CC(C)C)C(=O)O)c1`, the “Ca2+ reduction” value in the test filed under Rattus norvegicus [3] is on record as -7.9.
In the case of `O=C(CCC1CCCCC1)N[C@H](C(=O)O)c1ccccc1`, the Amount delivered in the test on Rattus norvegicus [1] was 3026 pg/mL.
In turn, `O=C(N[C@H](C(=O)O)c1ccccc1)c1ccccc1` gave an Amount delivered with Rattus norvegicus [1] of 8427 pg/mL.
Take `CC(C)C[C@@H](NC(=O)C1CCCCC1)C(=O)O`: the “Ca2+ reduction” value in the test on Rattus norvegicus [2] was -18.32.
Take `O=C(N[C@@H](Cc1ccccc1)C(=O)O)C1CCCCC1`: the Amount delivered with Rattus norvegicus [1] was found to be 611 pg/mL.
`CC(C)C[C@H](NC(=O)CCC1CCCCC1)C(=O)O`: in the test with Rattus norvegicus [2], the “Ca2+ reduction” value is recorded as -14.97.
Take `O=C(N[C@H](C(=O)O)c1ccccc1)C1CCCCC1`: the Amount delivered came out at 434 pg/mL in the test on Rattus norvegicus [4], 2598 pg/mL in the test on Rattus norvegicus [5] and 3808 pg/mL in the test filed under Rattus norvegicus [6]. The inhibition in test [7] amounted to 44%.
As for `CC(C)C[C@H](NC(=O)C1CCCCC1)C(=O)O`, the “Ca2+ reduction” value in the test with Rattus norvegicus [2] is given as -21.82. The inhibition in test [8] stood at 39%.
For `CC(C)C[C@H](NC(=O)c1ccc([N+](=O)[O-])cc1)C(=O)O`, the “Ca2+ reduction” value with Rattus norvegicus [2] is on record as -11.8.
Compound `O=C(N[C@@H](Cc1ccc(O)cc1)C(=O)O)C1CCCCC1` registered an Amount delivered in the test with Rattus norvegicus [1] of 3422 pg/mL.
For `CC(C)C[C@H](NC(=O)c1ccccc1)C(=O)O`, in the test with Rattus norvegicus [2], the “Ca2+ reduction” value is on record as -12.9.
Turning to `CCC(C)[C@H](NC(=O)C1CCCCC1)C(=O)O` (stereo partly drawn), the Amount delivered in the test with Rattus norvegicus [1] came out at 340 pg/mL.
